According to ChEMBL document CHEMBL1150274 (Bioorg Med Chem, 2008):
Active and inactive are the calls of the source. No cut-off for these calls is given here.

Tests used:
[1] = biological target: Delta-type opioid receptor (Homo sapiens, UniProt P41143); test: Displacement of [3H]naltrindole from human delta opioid receptor expressed in CHO cells; assay type: cell-based
Mu-type opioid receptor [2] = biological target: T1, Mu-type opioid receptor (Homo sapiens, UniProt P35372); test: Displacement of [3H]DAMGO from human mu opioid receptor expressed in CHO cells; assay type: cell-based
T1 sequence (P35372 whole entry): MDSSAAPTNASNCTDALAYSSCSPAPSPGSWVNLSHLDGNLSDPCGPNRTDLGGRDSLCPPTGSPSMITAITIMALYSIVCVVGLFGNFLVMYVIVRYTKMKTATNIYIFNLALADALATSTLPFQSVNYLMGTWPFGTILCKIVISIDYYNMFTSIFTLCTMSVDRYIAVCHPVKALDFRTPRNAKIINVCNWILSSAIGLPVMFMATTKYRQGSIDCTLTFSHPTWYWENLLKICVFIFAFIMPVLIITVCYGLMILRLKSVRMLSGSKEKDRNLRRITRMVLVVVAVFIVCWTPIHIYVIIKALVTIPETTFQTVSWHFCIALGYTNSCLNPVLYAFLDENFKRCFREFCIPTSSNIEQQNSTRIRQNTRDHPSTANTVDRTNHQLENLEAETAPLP

[3] = biological target: T2, Kappa-type opioid receptor (Homo sapiens, UniProt P41145); test: Displacement of [3H]U69,593 from human kappa opioid receptor expressed in CHO cells; assay type: cell-based
T2 sequence (P41145 whole entry): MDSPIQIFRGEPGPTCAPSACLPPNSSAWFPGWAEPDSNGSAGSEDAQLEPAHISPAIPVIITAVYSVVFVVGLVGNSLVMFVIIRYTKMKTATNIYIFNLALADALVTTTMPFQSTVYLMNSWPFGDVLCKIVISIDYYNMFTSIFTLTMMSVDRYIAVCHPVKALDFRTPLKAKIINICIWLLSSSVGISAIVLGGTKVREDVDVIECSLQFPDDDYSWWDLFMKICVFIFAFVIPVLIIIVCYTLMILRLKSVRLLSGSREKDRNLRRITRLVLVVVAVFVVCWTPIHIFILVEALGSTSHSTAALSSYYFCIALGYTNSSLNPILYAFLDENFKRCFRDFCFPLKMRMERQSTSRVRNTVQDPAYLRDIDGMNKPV

[4] = biological target: T2, Kappa-type opioid receptor; test: Activity at human kappa opioid receptor expressed in CHO cells assessed as stimulation of [35S]GTPgammaS binding relative to basal level; assay type: functional, cell-based
Outline: (§1)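 Twelve compound concentrations were incubated with CHO membranes (κ 15 μg, μ 7.5 μg) and 0.080 nM [35S]GTPγS for 60 min at 30°C. Nonspecific binding was defined with 10 μM GTPγS. Samples were filtered and counted. Emax was taken with basal set at 0%, with EC50. Mean ± SEM, ≥3 experiments in triplicate.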

[5] = biological target: T2, Kappa-type opioid receptor; test: Antagonist activity at human kappa opioid receptor expressed in CHO cells assessed as inhibition of U50,488-stimulated [35S]GTPgammaS binding; assay type: functional, cell-based
Outline: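 κ-receptor CHO membranes were incubated with compound in the presence of 100 nM U50,488 in a [35S]GTPγS binding assay.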

Mu-type opioid receptor [6] = biological target: T1, Mu-type opioid receptor; test: Antagonist activity at human mu opioid receptor expressed in CHO cells assessed as inhibition of DAMGO-stimulated [35S]GTPgammaS binding; assay type: functional, cell-based
[7] = biological target: T2, Kappa-type opioid receptor; test: Activity at human kappa opioid receptor expressed in CHO cells assessed as stimulation of [35S]GTPgammaS binding; assay type: functional, cell-based; outline: as §1
Mu-type opioid receptor [8] = biological target: T1, Mu-type opioid receptor; test: Activity at human mu opioid receptor expressed in CHO cells assessed as stimulation of [35S]GTPgammaS binding relative to basal level; assay type: functional, cell-based; outline: as §1

Sequence of Delta-type opioid receptor (P41143 whole entry): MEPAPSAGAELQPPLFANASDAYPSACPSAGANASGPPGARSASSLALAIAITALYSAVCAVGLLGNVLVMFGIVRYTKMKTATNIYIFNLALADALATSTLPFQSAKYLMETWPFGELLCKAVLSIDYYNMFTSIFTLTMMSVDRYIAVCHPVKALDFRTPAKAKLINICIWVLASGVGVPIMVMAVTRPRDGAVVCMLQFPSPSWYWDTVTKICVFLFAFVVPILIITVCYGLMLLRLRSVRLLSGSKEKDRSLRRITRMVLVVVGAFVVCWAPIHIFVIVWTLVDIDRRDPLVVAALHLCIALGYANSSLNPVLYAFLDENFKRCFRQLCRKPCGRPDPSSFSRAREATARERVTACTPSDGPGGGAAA

| SMILES | Ki [1] [µM] | Ki (Mu-type opioid receptor [2]) [µM] | Ki [3] [µM] | Emax [4] [%] | Activity [5] | IC50 (Mu-type opioid receptor [6]) [µM] | Imax (Mu-type opioid receptor [6]) [%] | EC50 [7] [µM] | Emax (Mu-type opioid receptor [8]) [%] | IC50 [5] [µM] | Imax [5] [%] |
| --- | --- | --- | --- | --- | --- | --- | --- | --- | --- | --- | --- |
| C[C@H]1C2Cc3cc4ncnc(NCc5ccccc5)c4cc3[C@@]1(C)CCN2CC1CC1 (mixture of isomers) | 1 | 0.088 | 0.048 | – | – | – | – | – | – | – | – |
| C[C@H]1C2Cc3ccc4c(NCCc5ccc(-c6ccccc6)cc5)ncnc4c3[C@@]1(C)CCN2CC1CC1 (mixture of isomers) | 0.052 | 0.0069 | 0.0086 | – | – | – | – | – | – | – | – |
| C[C@H]1C2Cc3cc([N+](=O)[O-])c(O)cc3[C@@]1(C)CCN2CC1CC1 (mixture of isomers) | > 10 | 3.8 | 0.58 | – | – | – | – | – | – | – | – |
| C[C@H]1C2Cc3ccc(C(N)=O)c([N+](=O)[O-])c3[C@@]1(C)CCN2CC1CC1 (mixture of isomers) | 0.22 | 0.02 | 0.034 | – | – | – | – | – | – | – | – |
| C[C@H]1C2Cc3ccc(C(N)=O)c(N)c3[C@@]1(C)CCN2CC1CC1 (mixture of isomers) | 0.035 | 0.00055 | 0.0007 | 38 | inactive | 0.031 | 93 | 0.015 | 4.6 | – | – |
| C[C@H]1C2Cc3ccc(O)c([N+](=O)[O-])c3[C@@]1(C)CCN2CC1CC1 (mixture of isomers) | 1.9 | 0.032 | 0.0032 | – | – | – | – | – | – | – | – |
| C[C@H]1C2Cc3cc4ncnc(NCCc5ccc(-c6ccccc6)cc5)c4cc3[C@@]1(C)CCN2CC1CC1 (mixture of isomers) | 0.41 | 0.028 | 0.14 | – | – | – | – | – | – | – | – |
| C[C@H]1C2Cc3cc([N+](=O)[O-])c(C(N)=O)cc3[C@@]1(C)CCN2CC1CC1 (mixture of isomers) | 0.73 | 0.63 | 0.11 | – | – | – | – | – | – | – | – |
| C[C@H]1C2Cc3cc4ncnc(N)c4cc3[C@@]1(C)CCN2CC1CC1 (mixture of isomers) | > 10 | 0.89 | 0.56 | – | – | – | – | – | – | – | – |
| C[C@H]1C2Cc3ccc4c(NCc5ccccc5)ncnc4c3[C@@]1(C)CCN2CC1CC1 (mixture of isomers) | 1.5 | 0.044 | 0.24 | – | – | – | – | – | – | – | – |
| C[C@H]1C2Cc3ccc4c(N)ncnc4c3[C@@]1(C)CCN2CC1CC1 (mixture of isomers) | 0.12 | 0.00055 | 0.001 | 6.3 | – | 0.028 | 88 | – | 0.64 | 1.3 | 75 |
| C[C@H]1C2Cc3cc4cc[nH]c(=O)c4cc3[C@@]1(C)CCN2CC1CC1 (mixture of isomers) | 0.074 | 0.0055 | 0.00074 | 91 | inactive | 0.85 | 69 | 0.06 | 27 | – | – |
